ChEMBL document CHEMBL1131198, “From micromolar to nanomolar affinity: a systematic approach to identify the binding site of CGRP at the human calcitonin gene-related peptide 1 receptor” (J Med Chem, 1998)

Molecular target: Calcitonin gene-related peptide type 1 receptor (Homo sapiens, UniProt Q16602)
Assay: CGRP1 receptor affinity on human neuroblastoma cells SK-N-MC, which selectively express the human CGRP1 receptor.
In short: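 SK-N-MC membranes (cells grown in DMEM, detached with PBS/0.02% EDTA, homogenized, pellet in Tris buffer pH 7.40 with 1% BSA, 0.1% bacitracin, stored -80 °C) diluted 1:10 in assay buffer (50 mM Tris, 150 mM NaCl, 5 mM MgCl2, 1 mM EDTA, pH 7.40).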

Sequence of Calcitonin gene-related peptide type 1 receptor (Q16602 whole entry): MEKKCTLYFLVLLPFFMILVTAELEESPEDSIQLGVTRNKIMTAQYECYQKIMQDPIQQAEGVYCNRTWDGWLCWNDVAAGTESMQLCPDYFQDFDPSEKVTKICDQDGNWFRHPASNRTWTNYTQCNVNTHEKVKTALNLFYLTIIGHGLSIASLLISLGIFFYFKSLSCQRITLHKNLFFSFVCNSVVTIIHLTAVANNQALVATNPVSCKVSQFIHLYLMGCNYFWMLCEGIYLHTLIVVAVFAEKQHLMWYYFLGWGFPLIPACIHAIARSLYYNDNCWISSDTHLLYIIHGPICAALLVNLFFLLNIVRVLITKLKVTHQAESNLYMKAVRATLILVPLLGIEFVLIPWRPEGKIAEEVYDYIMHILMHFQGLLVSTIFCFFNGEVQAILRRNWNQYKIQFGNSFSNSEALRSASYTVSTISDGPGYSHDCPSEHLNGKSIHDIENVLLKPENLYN

Substance | IC50
H-YVPTNFGSEAF-OH | No displacement
H-YVPTNV-OH | No displacement
H-YVPTNVASEAF-OH | No displacement
H-YVPTNVFSEAF-OH | No displacement
H-YVPTNVG-OH | No displacement
H-YVPTNVGFEAF-OH | No displacement
H-YVPTNVGS-OH | No displacement
H-YVPTNVGSE-OH | No displacement
H-YVPTNVGSEA-OH | No displacement
H-YVPTNVGSEAA-OH | No displacement
H-YVPTNVGSEFF-OH | No displacement
